Assay results from ChEMBL document CHEMBL4842326, “Design, synthesis and biological evaluation of 3, 4-disubstituted-imidazolidine-2, 5-dione derivatives as HDAC6 selective inhibitors” (Eur J Med Chem, 2021).

Key:
[1] = target: T1, Protein deacetylase HDAC6 (Homo sapiens, UniProt Q9UBN7); assay: Inhibition of HDAC6 (unknown origin) using Ac-LeuGlyLy-s(Ac)-AMC as substrate preincubated for 10 mins followed by substrate addition and further incubated for 2 hrs by fluorescence microtiter plate reader assay
T1 sequence (Q9UBN7 whole entry): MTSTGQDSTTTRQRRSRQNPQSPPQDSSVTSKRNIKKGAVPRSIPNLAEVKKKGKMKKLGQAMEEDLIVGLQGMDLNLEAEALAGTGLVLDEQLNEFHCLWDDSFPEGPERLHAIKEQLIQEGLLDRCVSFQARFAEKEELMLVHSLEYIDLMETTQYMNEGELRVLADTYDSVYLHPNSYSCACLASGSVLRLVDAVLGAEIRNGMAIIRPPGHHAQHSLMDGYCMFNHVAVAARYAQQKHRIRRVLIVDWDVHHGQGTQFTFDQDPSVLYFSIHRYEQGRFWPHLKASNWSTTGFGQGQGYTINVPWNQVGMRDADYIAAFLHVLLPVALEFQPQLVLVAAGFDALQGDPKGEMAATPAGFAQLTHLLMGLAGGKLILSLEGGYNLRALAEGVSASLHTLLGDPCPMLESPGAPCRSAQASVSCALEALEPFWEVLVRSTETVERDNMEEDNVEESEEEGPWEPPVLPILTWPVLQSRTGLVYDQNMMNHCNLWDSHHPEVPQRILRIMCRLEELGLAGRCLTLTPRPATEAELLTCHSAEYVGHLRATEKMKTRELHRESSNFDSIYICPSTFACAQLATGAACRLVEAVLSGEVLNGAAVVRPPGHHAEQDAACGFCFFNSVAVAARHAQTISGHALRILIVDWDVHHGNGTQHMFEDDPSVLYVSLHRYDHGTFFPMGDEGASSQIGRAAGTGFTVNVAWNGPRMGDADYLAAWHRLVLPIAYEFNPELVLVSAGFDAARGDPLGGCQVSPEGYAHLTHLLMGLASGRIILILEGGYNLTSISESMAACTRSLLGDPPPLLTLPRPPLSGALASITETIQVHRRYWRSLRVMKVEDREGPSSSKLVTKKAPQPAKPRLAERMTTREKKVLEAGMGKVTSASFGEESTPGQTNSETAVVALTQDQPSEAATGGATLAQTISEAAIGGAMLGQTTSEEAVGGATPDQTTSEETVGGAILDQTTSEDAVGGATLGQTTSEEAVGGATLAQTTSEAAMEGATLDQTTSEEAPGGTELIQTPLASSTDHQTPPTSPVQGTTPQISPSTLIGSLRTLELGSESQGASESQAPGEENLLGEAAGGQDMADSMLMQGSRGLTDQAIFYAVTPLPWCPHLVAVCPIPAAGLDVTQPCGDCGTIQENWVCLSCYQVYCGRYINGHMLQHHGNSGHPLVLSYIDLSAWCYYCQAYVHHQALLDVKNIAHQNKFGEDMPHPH

Histone deacetylase 1 [2] = target: T2, Histone deacetylase 1 (Homo sapiens, UniProt Q13547); assay: Inhibition of HDAC1 (unknown origin) using Ac-LeuGlyLys(Ac)-AMC as substrate preincubated for 10 mins followed by substrate addition and further incubated for incubated for 1 hrs by fluorescence microtiter plate reader assay
T2 sequence (Q13547 whole entry): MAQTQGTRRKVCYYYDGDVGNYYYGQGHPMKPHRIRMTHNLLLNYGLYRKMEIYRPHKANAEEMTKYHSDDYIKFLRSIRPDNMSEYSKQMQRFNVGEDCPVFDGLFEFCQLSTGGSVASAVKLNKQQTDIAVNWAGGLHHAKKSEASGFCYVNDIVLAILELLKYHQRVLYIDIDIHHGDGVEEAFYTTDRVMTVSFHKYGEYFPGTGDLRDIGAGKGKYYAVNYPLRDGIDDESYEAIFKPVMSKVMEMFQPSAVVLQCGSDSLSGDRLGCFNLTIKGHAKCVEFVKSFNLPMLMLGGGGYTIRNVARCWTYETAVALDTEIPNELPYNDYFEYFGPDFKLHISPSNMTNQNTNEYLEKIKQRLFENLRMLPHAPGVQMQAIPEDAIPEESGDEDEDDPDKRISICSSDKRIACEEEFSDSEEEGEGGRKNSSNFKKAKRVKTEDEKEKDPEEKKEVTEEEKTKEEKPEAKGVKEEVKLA

Histone deacetylase 2 [3] = target: T3, Histone deacetylase 2 (Homo sapiens, UniProt Q92769)
T3 sequence (Q92769 whole entry): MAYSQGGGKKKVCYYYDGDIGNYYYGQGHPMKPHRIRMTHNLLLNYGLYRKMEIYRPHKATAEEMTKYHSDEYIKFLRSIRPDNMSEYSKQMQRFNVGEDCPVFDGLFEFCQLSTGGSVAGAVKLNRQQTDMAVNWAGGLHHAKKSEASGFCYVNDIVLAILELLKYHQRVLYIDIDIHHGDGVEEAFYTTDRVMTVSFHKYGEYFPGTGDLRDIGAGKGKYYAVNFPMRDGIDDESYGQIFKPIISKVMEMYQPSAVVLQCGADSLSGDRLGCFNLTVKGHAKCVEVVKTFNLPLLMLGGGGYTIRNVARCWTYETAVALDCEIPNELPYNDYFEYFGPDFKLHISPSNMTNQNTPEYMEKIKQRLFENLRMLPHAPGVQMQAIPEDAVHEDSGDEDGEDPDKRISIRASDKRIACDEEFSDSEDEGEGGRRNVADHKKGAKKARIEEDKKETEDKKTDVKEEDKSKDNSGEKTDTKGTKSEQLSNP

Histone deacetylase 8 [4] = target: T4, Histone deacetylase 8 (Homo sapiens, UniProt Q9BY41); assay: Inhibition of HDAC8 (unknown origin) using Ac-LeuGlyLys(tfa)-AMC as substrate preincubated for 10 mins followed by substrate addition and further incubated for incubated for 1 hrs by fluorescence microtiter plate reader assay
T4 sequence (Q9BY41 whole entry): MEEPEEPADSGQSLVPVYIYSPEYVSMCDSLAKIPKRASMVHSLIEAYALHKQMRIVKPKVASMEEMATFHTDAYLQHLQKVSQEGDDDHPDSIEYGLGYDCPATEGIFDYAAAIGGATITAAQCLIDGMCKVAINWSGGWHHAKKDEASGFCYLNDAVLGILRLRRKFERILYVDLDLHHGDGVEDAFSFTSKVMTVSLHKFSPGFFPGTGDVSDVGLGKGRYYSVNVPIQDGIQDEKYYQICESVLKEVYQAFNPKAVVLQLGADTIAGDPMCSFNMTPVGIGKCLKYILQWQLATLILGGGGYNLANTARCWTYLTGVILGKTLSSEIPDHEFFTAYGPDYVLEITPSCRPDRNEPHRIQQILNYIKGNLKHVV

Histone deacetylase 1 [5] = target: T2, Histone deacetylase 1; assay: Inhibition of HDAC1 (unknown origin)
Histone deacetylase 2 [6] = target: T3, Histone deacetylase 2; assay: Inhibition of HDAC2 (unknown origin)
Histone deacetylase 3 = Histone deacetylase 3 (Homo sapiens, UniProt O15379); assay: Inhibition of HDAC3 (unknown origin)
Chain of Histone deacetylase 3 (O15379 whole entry): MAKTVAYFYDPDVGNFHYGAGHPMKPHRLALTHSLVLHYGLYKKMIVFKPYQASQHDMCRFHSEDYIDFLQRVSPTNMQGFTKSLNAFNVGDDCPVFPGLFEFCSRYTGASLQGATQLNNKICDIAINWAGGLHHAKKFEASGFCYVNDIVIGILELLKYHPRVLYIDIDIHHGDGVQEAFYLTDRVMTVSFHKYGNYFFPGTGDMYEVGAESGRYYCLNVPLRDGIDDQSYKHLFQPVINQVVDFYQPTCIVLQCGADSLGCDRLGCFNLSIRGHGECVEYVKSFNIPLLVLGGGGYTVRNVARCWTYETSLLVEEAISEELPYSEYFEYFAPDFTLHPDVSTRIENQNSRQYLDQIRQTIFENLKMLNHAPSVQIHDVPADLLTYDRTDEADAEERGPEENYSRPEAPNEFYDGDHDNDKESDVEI

Histone deacetylase 8 [7] = target: T4, Histone deacetylase 8; assay: Inhibition of HDAC8 (unknown origin)
Homo sapiens [8] = organism: Homo sapiens; assay: Selectivity ratio of IC50 for HDAC1 (unknown origin) to IC50 for HDAC6 (unknown origin)
Homo sapiens [9] = organism: Homo sapiens; assay: Selectivity ratio of IC50 for HDAC2 (unknown origin) to IC50 for HDAC6 (unknown origin)
Homo sapiens [10] = organism: Homo sapiens; assay: Selectivity ratio of IC50 for HDAC8 (unknown origin) to IC50 for HDAC6 (unknown origin)
KG-1 = assay: Antiproliferative activity against human KG-1 cells assessed as inhibition of cell proliferation after 48 hrs by MTT assay; assay type: functional, cell-based; conditions: KG-1, 48 h
How it was run: (§1)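 Leukemia/myeloma lines grown in RPMI1640 with 10% FBS at 37 °C, 5% CO2; seeded at 3500–4000 cells/well, cultured overnight, then exposed to serial dilutions for 48 h.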

HEL = assay: Antiproliferative activity against human HEL cells assessed as inhibition of cell proliferation after 48 hrs by MTT assay; assay type: functional, cell-based; how it was run: as §1
Jurkat = assay: Antiproliferative activity against human Jurkat cells assessed as inhibition of cell proliferation after 48 hrs by MTT assay; assay type: functional, cell-based; how it was run: as §1
HL-60 [11] = assay: Antiproliferative activity against human HL-60 cells assessed as inhibition of cell proliferation after 48 hrs by MTT assay; assay type: functional, cell-based; conditions: HL-60, 48 h; how it was run: as §1
NCI-H929 = assay: Antiproliferative activity against human NCI-H929 cells assessed as inhibition of cell proliferation after 48 hrs by MTT assay; assay type: functional, cell-based; conditions: NCI-H929, 48 h; how it was run: as §1
HL-60 [12] = assay: Induction of apoptosis in human HL-60 cells assessed as viable cells at 3 uM after 48 hrs by Annexin V-FITC/propidium iodide staining based flow cytometric analysis (reference value: 93.4%); assay type: functional; conditions: read-out: Activity
How it was run: (§2)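 HL-60 cells (1 × 10^6/well) exposed 48 h to compound dilutions, collected, PBS-washed, resuspended in Annexin V-FITC binding buffer, stained with propidium iodide and Annexin V-FITC for 15 min, then analysed by flow cytometry.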

HL-60 [13] = assay: Induction of apoptosis in human HL-60 cells assessed as early apoptotic cells at 3 uM after 48 hrs by Annexin V-FITC/propidium iodide staining based flow cytometric analysis (reference value: […]%); assay type: functional
HL-60 [14] = assay: Induction of apoptosis in human HL-60 cells assessed as late apoptotic cells at 3 uM after 48 hrs by Annexin V-FITC/propidium iodide staining based flow cytometric analysis (reference value: 1.45%); assay type: functional; how it was run: as §2
HUVEC = assay: Cytotoxicity against human HUVEC cells assessed as decrease in cell viability after 48 hrs by MTT assay; assay type: cell-based
How it was run: (§3)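 Normal cells: HUVECs in RPMI1640 with 10% FBS plus 0.1% heparin, GEC-1 in RPMI1640 with 10% FBS. Seeded 8 h, then treated with serial dilutions for 48 h; 0.5% MTT for 4 h, supernatant removed, DMSO added, absorbance read at 570 nm.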

[15] = Cytotoxicity against human GEC1 cells assessed as decrease in cell viability after 48 hrs by MTT assay; assay type: cell-based; conditions: GEC1, 48 h; how it was run: as §3

Row | SMILES | IC50 [1] [nM] | other results
1 | O=C(NO)c1ccc(CN2C(=O)CN(Cc3ccc4ccccc4c3)C2=O)cc1 | 13.1 | 
2 | CC(C)(C)c1ccc(CN2CC(=O)N(Cc3ccc(C(=O)NO)cc3)C2=O)cc1 | 40.7 | 
3 | CCCN1CC(=O)N(Cc2ccc(C(=O)NO)cc2)C1=O | 53.4 | 
4 | O=C(NO)c1ccc(CN2C(=O)CN(Cc3ccc(Cl)cc3)C2=O)cc1 | 8.3 | IC50 (Histone deacetylase 1 [2]): 863 nM; IC50 (Histone deacetylase 2 [3]): 1080 nM; IC50 (Histone deacetylase 8 [4]): 994 nM
5 | O=C(NO)c1ccc(CN2C(=O)CN(CCc3ccccc3)C2=O)cc1 | 21.7 | 
6 | Cc1ccc(CN2CC(=O)N(Cc3ccc(C(=O)NO)cc3)C2=O)cc1 | 17.6 | 
7 | O=C(NO)c1ccc(CN2C(=O)CN(Cc3ccccc3)C2=O)cc1 | 12.5 | 
8 | CN1CC(=O)N(Cc2ccc(C(=O)NO)cc2)C1=O | 119 | 
9 | COc1ccc(CN2CC(=O)N(Cc3ccc(C(=O)NO)cc3)C2=O)cc1 | 28.2 | 
10 | CC(C)(C)OC(=O)Nc1ccc(-c2cc(NC(=O)CCCCCCC(=O)NO)no2)cc1 |  | IC50 (Histone deacetylase 1 [5]): 271 nM; IC50 (Histone deacetylase 2 [6]): 252 nM; IC50 (Histone deacetylase 3): 0.42 nM; IC50 (Histone deacetylase 8 [7]): 6850 nM
11 | O=C(NO)c1ccc(CN2C(=O)NC(CCc3ccccc3)(c3ccccc3)C2=O)cc1 (racemic) | 24.7 | 
12 | O=C(NO)c1ccc(CN2C(=O)C(Cc3ccccc3)N(Cc3cccc4ccccc34)C2=O)cc1 (racemic) | 28.8 | 
13 | O=C(NO)c1ccc(CN2C(=O)NC(Cc3ccc(Cl)cc3)(c3ccccc3)C2=O)cc1 (racemic) | 54 | 
14 | Cc1ccc(CN2C(=O)N(Cc3ccc(C(=O)NO)cc3)C(=O)C2Cc2ccccc2)cc1 (racemic) | 37.8 | 
15 | O=C(NO)c1ccc(CN2C(=O)C(Cc3ccccc3)N(Cc3ccc(Cl)cc3)C2=O)cc1 (racemic) | 6 | IC50 (Histone deacetylase 1 [2]): 8180 nM; IC50 (Histone deacetylase 2 [3]): 8260 nM; IC50 (Histone deacetylase 8 [4]): 3990 nM; Ratio IC50 (Homo sapiens [8]): 1360; Ratio IC50 (Homo sapiens [9]): 1380; Ratio IC50 (Homo sapiens [10]): 664
16 | CCCN1C(=O)N(Cc2ccc(C(=O)NO)cc2)C(=O)C1Cc1ccccc1 (racemic) | 56.9 | 
17 | O=C(NO)c1ccc(CN2C(=O)C(Cc3ccccc3)N(Cc3ccc4ccccc4c3)C2=O)cc1 (racemic) | 25.1 | 
18 | O=C(NO)c1ccc(CN2C(=O)C(Cc3ccccc3)N(Cc3ccccc3)C2=O)cc1 (racemic) | 21.3 | 

Row | SMILES | IC50 [1] [nM] | other results
19 | CC(C)(C)c1ccc(CC2(c3ccccc3)NC(=O)N(Cc3ccc(C(=O)NO)cc3)C2=O)cc1 (racemic) | 115 | 
20 | CCCN1C(=O)N(Cc2ccc(C(=O)NO)cc2)C(=O)C1CC(C)C (racemic) | 174 | 
21 | O=C(NO)c1ccc(CN2C(=O)C(Cc3ccccc3)N(Cc3ccccn3)C2=O)cc1 (racemic) | 4.8 | IC50 (Histone deacetylase 1 [2]): 3420 nM; IC50 (Histone deacetylase 2 [3]): 5080 nM; IC50 (Histone deacetylase 8 [4]): 7830 nM
22 | CCCC1(c2ccccc2)NC(=O)N(Cc2ccc(C(=O)NO)cc2)C1=O (racemic) | 50.9 | 
23 | O=C(NO)c1ccc(CN2C(=O)NC(Cc3ccccc3)(c3ccccc3)C2=O)cc1 (racemic) | 71.9 | 
24 | COc1ccc(CN2C(=O)N(Cc3ccc(C(=O)NO)cc3)C(=O)C2Cc2ccccc2)cc1 (racemic) | 102 | 
25 | COc1ccc(CC2(c3ccccc3)NC(=O)N(Cc3ccc(C(=O)NO)cc3)C2=O)cc1 (racemic) | 72.4 | 
26 | O=C(NO)c1ccc(CN2C(=O)NC(Cc3cccc4ccccc34)(c3ccccc3)C2=O)cc1 (racemic) | 91.9 | 
27 | CC1(c2ccccc2)NC(=O)N(Cc2ccc(C(=O)NO)cc2)C1=O (racemic) | 74.9 | 
28 | CC(C)(C)c1ccc(CN2C(=O)N(Cc3ccc(C(=O)NO)cc3)C(=O)C2Cc2ccccc2)cc1 (racemic) | 139 | 
29 | CC(C)CC1C(=O)N(Cc2ccc(C(=O)NO)cc2)C(=O)N1C (racemic) | 251 | 
30 | O=C(NO)c1ccc(CN2C(=O)NC(Cc3ccc4ccccc4c3)(c3ccccc3)C2=O)cc1 (racemic) | 74.6 | 
31 | O=C(NO)c1ccc(CN2C(=O)C(Cc3ccccc3)N(CCc3ccccc3)C2=O)cc1 (racemic) | 20.2 | 
32 | CN1C(=O)N(Cc2ccc(C(=O)NO)cc2)C(=O)C1Cc1ccccc1 (racemic) | 108 | 
33 | CC(C)CC1C(=O)N(Cc2ccc(C(=O)NO)cc2)C(=O)N1Cc1ccccc1 (racemic) | 129 | 
34 | O=C(NO)c1ccc(CN2C(=O)C(Cc3ccccc3)N(Cc3ccncc3)C2=O)cc1 (racemic) | 13.9 | 
35 | Cc1ccc(CC2(c3ccccc3)NC(=O)N(Cc3ccc(C(=O)NO)cc3)C2=O)cc1 (racemic) | 82.4 | 
36 | CN1CCc2c(c3ccccc3n2Cc2ccc(C(=O)NO)cc2)C1 [TUBASTATIN A] |  | IC50 (KG-1): 8820 nM; IC50 (HEL): 8090 nM; IC50 (Jurkat): 14600 nM; IC50 (HL-60 [11]): 4090 nM; IC50 (NCI-H929): 15400 nM; viability at 3 µM (HL-60 [12]): 87.6%; Activity (HL-60 [13]): 6.12%; Activity (HL-60 [14]): 6.24%; IC50 (HUVEC): 69200 nM; IC50 [15]: 48600 nM
